Results on nine compounds are retold here after ChEMBL document CHEMBL2046388, “Synthesis and biological evaluation of novel anticancer bivalent colchicine-tubulizine hybrids” (Bioorg Med Chem, 2012).

Calls of active or inactive are those of the source. The calls are words filed in the database; no cut-off is given here.

Data set [1] can be described thus: Lipophilicity, log D of the compound. The class given is physicochemical. The conditions noted are these: octanol/water.
In the next data set the test system is HBL-100. The data set can be described thus: Antiproliferative activity against human HBL100 after 72 hrs by MTT assay. The class given is functional, cell-based. The conditions noted are these: HBL-100, 72 h. (In general: Tetrazolium dyes change colour on reduction, which living cells bring about.)
Data set [2] is filed under the species Ovis aries. The data set can be described thus: Inhibition of sheep tubulin assembly assessed as half inhibitory molar ratio of compound to tubulin by DAPI fluorometric assay. Also noted: unit not given here. Summed up:
(§1)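 Lamb brain tubulin (ammonium sulfate fractionation, ion-exchange chromatography; quantified at 275 nm) was polymerized at 37 °C, started by warming, with DAPI in 20 mM sodium phosphate, 1 mM EGTA, 10 mM MgCl2, 3.4 M glycerol, pH 6.5, with DMSO under 1%. DAPI fluorescence was followed over time, and % inhibition was plotted against the ligand:tubulin molar ratio. Run in triplicate.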

For data set [3], the species on record is Ovis aries. As to the kind of experiment: Inhibition of sheep tubulin polymerization at 1 to 30 uM by DAPI fluorometric assay. The method in brief: as §1

`COc1ccc(CNc2nc(NCCOC(=O)CCCc3cn(CCCCCCCCCC(=O)N[C@H]4CCc5cc(OC)c(OC)c(OC)c5-c5ccc(OC)c(=O)cc54)nn3)nc(NCc3ccc(OC)cc3)n2)cc1` gave a log distribution coefficient (logD) in data set [1] of 8.738. The compound further registered a 50% inhibitory concentration (IC50) in the data set on HBL-100 of 1.01 µM. Moreover, the INH in the data set listed under Ovis aries [2] is 3.4.
Taken in the same sequence, the figures for `COc1ccc(CNc2nc(NCc3ccc(OC)cc3)nc(NCc3cn(CCCCCCCCCC(=O)N[C@H]4CCc5cc(OC)c(OC)c(OC)c5-c5ccc(OC)c(=O)cc54)nn3)n2)cc1` were 8.465, 0.699 µM and 0.99.
For `COc1ccc(CNc2nc(NCCO)nc(NCc3ccc(OC)cc3)n2)cc1`, in the data set on HBL-100, the IC50 was determined as 3.14 µM. Further, in the data set listed under Ovis aries [2], the INH came out at 0.34.
In data set [1], `COc1ccc(CNc2nc(NCCOC(=O)CCCCCCCCCCCCCCCc3cn(CCCCCC(=O)N[C@H]4CCc5cc(OC)c(OC)c(OC)c5-c5ccc(OC)c(=O)cc54)nn3)nc(NCc3ccc(OC)cc3)n2)cc1` had a logD of 9.814. In the data set on HBL-100, the IC50 stood at 0.599 µM. The INH in the data set listed under Ovis aries [2] turned out to be 2.75.
As for `COc1ccc(CNc2nc(NCCOC(=O)COCCOCCOCCOCCOCCOCCOCCOCCOCCOCCOCC(=O)N[C@H]3CCc4cc(OC)c(OC)c(OC)c4-c4ccc(OC)c(=O)cc43)nc(NCc3ccc(OC)cc3)n2)cc1`, the logD in data set [1] was 2.568. Half-maximal inhibition with HBL-100 (IC50) required 2.93 µM. For the same compound, in the data set filed under Ovis aries [2], the INH came to 3.44.
Taken in the same sequence, the figures for `COc1ccc(CNc2nc(NCCOC(=O)CCCc3cn(CCCCCC(=O)N[C@H]4CCc5cc(OC)c(OC)c(OC)c5-c5ccc(OC)c(=O)cc54)nn3)nc(NCc3ccc(OC)cc3)n2)cc1` were 6.367, 1.86 µM and 0.48.
`COc1ccc(CNc2nc(NCCOC(=O)CCCCc3cn(CCC(=O)N[C@H]4CCc5cc(OC)c(OC)c(OC)c5-c5ccc(OC)c(=O)cc54)nn3)nc(NCc3ccc(OC)cc3)n2)cc1`: the pH-dependent lipophilicity (logD) in data set [1] worked out at 5.591. In the data set on HBL-100, this compound gave a concentration for half-maximal inhibition (IC50) of 1.62 µM. Moreover, in the data set listed under Ovis aries [2], the INH came out at 0.41.
In data set [1], `COc1ccc(CNc2nc(NCCOC(=O)CCCCCCCCc3cn(CCC(=O)N[C@H]4CCc5cc(OC)c(OC)c(OC)c5-c5ccc(OC)c(=O)cc54)nn3)nc(NCc3ccc(OC)cc3)n2)cc1` came in with a logD of 7.612. Further, the inhibition entry in the data set listed under Ovis aries [3] was “Active”. The compound also showed a 50% inhibitory concentration (IC50) in the data set with HBL-100 of 0.687 µM. In addition, the INH in the data set filed under Ovis aries [2] came to 0.71.
On to `COc1ccc(CNc2nc(NCCOC(=O)CCc3cn(CCC(=O)N[C@H]4CCc5cc(OC)c(OC)c(OC)c5-c5ccc(OC)c(=O)cc54)nn3)nc(NCc3ccc(OC)cc3)n2)cc1`, for which the logD in data set [1] was found to be 4.815. Besides, half-maximal inhibition in the data set with HBL-100 (IC50) was put at 2.59 µM. The INH in the data set listed under Ovis aries [2] came to 0.48.

The logD is lipophilicity at a set pH, counting ionised and neutral species. What is called IC50 is the midpoint of a concentration-inhibition curve.
